Measured values as given in publication PMC4433755 (Clinical cancer research : an official journal of the …, 2015).
One block for each compound: values may come before it.

Tests used:
[1] = tested on: metabolism of JNJ-38877605 in human 12000×g liver supernatant; type: in vitro ADME; details: 5 μM 3H-JNJ-38877605, human 12000×g liver supernatant
Procedure, shortened: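 5 μM 3H-labelled test compound incubated with human 12000×g liver supernatant, with and without specific inhibitors of aldehyde oxidase/CYP2C8 or of CYP-450. Metabolites identified by LC-MS and quantified via the 3H label. Read-out is % inhibition of formation of each metabolite and of summed metabolite formation.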

[2] = 1-month non-GLP toxicology study in male rabbit, post-mortem kidney changes; type: in vivo; details: 1-month dosing; for Basophilia, corticotubular with basement membrane thickening, incidence / Dilatation, collecting ducts with amorphous material, incidence / Dilation, corticotubular, extending towards cortex, incidence / Fibrosis, cortical, incidence / Hypertrophy, corticotubular; with spicules and multinucleated cells, incidence: N 4
[3] = plasma metabolite profiling, dog; type: in vivo; details: 3H-JNJ-38877605 2.5 mg/kg, at about Cmax (1-4 h)
[4] = pharmacokinetics in humans, phase I study; type: in vivo, human; details: patients
Procedure, shortened: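 Patients received oral test compound once daily in 21-day cycles: 60 mg starting dose, with 10-40 mg OD levels added later. Blood was sampled at pre-specified times from cycle 1 day 1. Parent and N-desmethyl metabolite M2 were quantified in plasma. Cmax, tmax, t1/2, AUC and terminal elimination rate were calculated.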

[5] = plasma metabolite profiling, man; type: in vivo, human; details: 60 mg, at about Cmax (1-4 h)
[6] = plasma metabolite profiling, rat; type: in vivo; details: 3H-JNJ-38877605 2.5 mg/kg, at about Cmax (1-4 h)
[7] = metabolite formation in human liver 12000 ×g supernatant; type: in vitro ADME; details: 5 μM 3H-JNJ-38877605, 120 min
Procedure, shortened: (§1)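 Radiolabelled (3H) test compound was incubated with human liver subcellular fractions (microsomes or 12000 ×g supernatant). Metabolites were identified by LC-MS and quantified only where a reference standard or 3H label existed. Parallel incubations included specific inhibitors, quercetin (aldehyde oxidase/CYP2C8) or 1-aminobenzotriazole (CYP-450). Results were expressed as % inhibition of metabolite formation.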

[8] = plasma metabolite profiling, rabbit; type: in vivo; details: 3H-JNJ-38877605 100 mg/kg, at about Cmax (1-4 h)
[9] = tested on: Fms; details: of 246 kinases tested; cited from earlier work
[10] = phase I first-in-human dose escalation study, toxicity; type: in vivo
[11] = target: c-Met Kinase; details: read-out: IC50 for c-Met Kinase in vitro; cited from earlier work
[12] = metabolite formation in human liver microsomes; type: in vitro ADME; details: 5 μM 3H-JNJ-38877605, 120 min
Procedure, shortened: as §1

[13] = group 2: 50 mg/kg 3/week (150 mg/kg/week)
[14] = group 3: 100 mg/kg 1/week (100 mg/kg/week)
[15] = group 4: 200 mg/kg 1/week (200 mg/kg/week)
[16] = group 5: 100 mg/kg 3/week (300 mg/kg/week)
[17] = group 6: 50 mg/kg 1/day (350 mg/kg/week)

% inhibition of metabolite formation, M1/M2 [1]: 58%
% inhibition of metabolite formation, M3 [1]: 1%
% inhibition of metabolite formation, M4 [1]: 70%
% inhibition of metabolite formation, UD (sum of all metabolite formation) [1]: 19%
SMILES: Nn1nnc2ccccc21 [1-aminobenzotriazole]

SMILES: Cn1cc(-c2ccc3nnc(C(F)(F)c4ccc5ncccc5c4)n3n2)cn1 [JNJ-38877605]
Dilatation, collecting ducts with amorphous material, animals graded minimal [2, 13]: 3
Dilatation, collecting ducts with amorphous material, animals graded moderate [2, 13]: 0
Dilatation, collecting ducts with amorphous material, animals graded slight [2, 13]: 0
Kidney weights, fold change vs control [2, 13]: ×0.93 fold
Basophilia, corticotubular with basement membrane thickening, incidence [2, 13]: 2
Dilatation, collecting ducts with amorphous material, incidence [2, 13]: 3
Dilation, corticotubular, extending towards cortex, incidence [2, 13]: 0
Fibrosis, cortical, incidence [2, 13]: 0
Hypertrophy, corticotubular; with spicules and multinucleated cells, incidence [2, 13]: 1
Dilatation, collecting ducts with amorphous material, animals graded minimal [2, 14]: 1
Dilatation, collecting ducts with amorphous material, animals graded moderate [2, 14]: 0
Dilatation, collecting ducts with amorphous material, animals graded slight [2, 14]: 3
Basophilia, corticotubular with basement membrane thickening, incidence [2, 14]: 2
Dilatation, collecting ducts with amorphous material, incidence [2, 14]: 4
Dilation, corticotubular, extending towards cortex, incidence [2, 14]: 0
Fibrosis, cortical, incidence [2, 14]: 0
Hypertrophy, corticotubular; with spicules and multinucleated cells, incidence [2, 14]: 3
Dilatation, collecting ducts with amorphous material, animals graded minimal [2, 15]: 0
Dilatation, collecting ducts with amorphous material, animals graded moderate [2, 15]: 1
Dilatation, collecting ducts with amorphous material, animals graded slight [2, 15]: 3
Dilation, corticotubular, extending towards cortex, animals graded minimal [2, 15]: 2
Dilation, corticotubular, extending towards cortex, animals graded slight [2, 15]: 1
Fibrosis, cortical, animals graded minimal [2, 15]: 0
Fibrosis, cortical, animals graded slight [2, 15]: 1
Kidney weights, fold change vs control [2, 15]: ×1.20 fold
Basophilia, corticotubular with basement membrane thickening, incidence [2, 15]: 4
Dilatation, collecting ducts with amorphous material, incidence [2, 15]: 4
Dilation, corticotubular, extending towards cortex, incidence [2, 15]: 3
Fibrosis, cortical, incidence [2, 15]: 1
Hypertrophy, corticotubular; with spicules and multinucleated cells, incidence [2, 15]: 4
Dilatation, collecting ducts with amorphous material, animals graded minimal [2, 16]: 1
Dilatation, collecting ducts with amorphous material, animals graded moderate [2, 16]: 1
Dilatation, collecting ducts with amorphous material, animals graded slight [2, 16]: 2
Dilation, corticotubular, extending towards cortex, animals graded minimal [2, 16]: 2
Dilation, corticotubular, extending towards cortex, animals graded slight [2, 16]: 1
Fibrosis, cortical, animals graded minimal [2, 16]: 2
Fibrosis, cortical, animals graded slight [2, 16]: 0
Kidney weights, fold change vs control [2, 16]: ×1.13 fold
Basophilia, corticotubular with basement membrane thickening, incidence [2, 16]: 3
Dilatation, collecting ducts with amorphous material, incidence [2, 16]: 4
Dilation, corticotubular, extending towards cortex, incidence [2, 16]: 3
Fibrosis, cortical, incidence [2, 16]: 2
Hypertrophy, corticotubular; with spicules and multinucleated cells, incidence [2, 16]: 4
Dilatation, collecting ducts with amorphous material, animals graded minimal [2, 17]: 0
Dilatation, collecting ducts with amorphous material, animals graded moderate [2, 17]: 2
Dilatation, collecting ducts with amorphous material, animals graded slight [2, 17]: 2
Dilation, corticotubular, extending towards cortex, animals graded minimal [2, 17]: 2
Dilation, corticotubular, extending towards cortex, animals graded slight [2, 17]: 1
Fibrosis, cortical, animals graded minimal [2, 17]: 1
Fibrosis, cortical, animals graded slight [2, 17]: 1
Basophilia, corticotubular with basement membrane thickening, incidence [2, 17]: 4
Dilatation, collecting ducts with amorphous material, incidence [2, 17]: 4
Dilation, corticotubular, extending towards cortex, incidence [2, 17]: 3
Fibrosis, cortical, incidence [2, 17]: 2
Hypertrophy, corticotubular; with spicules and multinucleated cells, incidence [2, 17]: 4
concentration in plasma [3]: 575 ngeq/ml
accumulation after 21 days ([4]; oral OD): virtually no accumulation
plasma half-life ([4]; oral): short
time of Cmax after ingestion ([4]; oral): 1.5 to 4 h
concentration in plasma [5]: 111 ngeq/ml
concentration in plasma [6]: 1466 ngeq/ml
formation of metabolites after incubation of JNJ-38877605 [7]: 26.0
concentration in plasma [8]: 22836 ngeq/ml
selectivity for c-Met kinase relative to the next most potently inhibited kinase (Fms) [9]: > 833 fold
patients with grade 1 SCr increase ([10]; 40 mg OD): 2/3
serum creatinine (SCr) increase, CTCAE grade ([10]; 60 mg OD, all 5 subjects, asymptomatic): Grade 1
time to SCr increase after start of treatment ([10]; 60 mg OD, in 4 patients): 2 to 3 days
glomerular filtration rate by Cr51 measurement ([10]; 1 patient, 40 mg cohort, cycle 1 day 21 (98 pre-treatment)): 45 ml/min/1.73m^2
decrease of glomerular filtration rate by Cr51 measurement ([10]; 1 patient, 40 mg cohort, pre-treatment to cycle 1 day 21): > 50%
renal toxicity ([10]; 10 and 20 mg OD): no indication of renal toxicity
IC50 [11]: 4.7 nM
formation of metabolites after incubation of JNJ-38877605 [12]: 12.8

concentration in plasma [3]: 31 ngeq/ml
concentration in plasma [5]: 3 ngeq/ml
concentration in plasma [6]: 136 ngeq/ml
concentration in plasma [8]: 6388 ngeq/ml
SMILES: FC(F)(c1ccc2ncccc2c1)c1nnc2ccc(-c3cn[nH]c3)nn12 [M2]

% inhibition of metabolite formation, M1/M2 [1]: 75%
% inhibition of metabolite formation, M3 [1]: 94%
% inhibition of metabolite formation, M4 [1]: 73%
% inhibition of metabolite formation, UD (sum of all metabolite formation) [1]: 112%
SMILES: O=c1c(O)c(-c2ccc(O)c(O)c2)oc2cc(O)cc(O)c12 [Quercetin]
